Assay results reported in the RNAGym collection of RNA variant scans (doi:10.1126/science.aae0568).
Variants at the floor of the assay were thinned out.

B1: tRNA (parent)
chain: GUUCCGUUGGCGUAAUGGUAACGCGUCUCCCUCCUAAGGAGAAGACUGCGGGUUCGAGUCCCGUACGGAACG

Variants of: B1
Test: yeast fitness relative to wild type (ratio to wild type); higher = fitter; tRNA-Arg(CCU), competitive growth, 37 C, YPD
Summary of the method: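 Start and end populations of a pooled competition were compared by 100-nucleotide paired-end sequencing of gene amplicons. The Saccharomyces cerevisiae strains carried tRNA-Arg(CCU) gene variants at the native genomic locus, synthesised with a 3% per-site mutation rate at 69 sites, and competed in YPD at 37°C for 24 hours in six parallel replicates. Darwinian fitness relative to wild type was based on the change in genotype frequencies. Genotypes required ≥ 100 starting reads, and estimates < 0.5 were set to 0.5.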

Variant	yeast fitness
GUUCCGUUGGCGUAAUGGUAACGCGUCUCCAUCCUAAGGAGAAGACUGCGGGUUUGAGUCCCGUACGGAACG [C31A C55U]	0.863
GUUCCGUUGGCGUAAUGGUAACGCGUCUCCAUCCUAAGGAGAAGACUGCGGGUUAGAGUCCCGUACGGAACG [C31A C55A]	0.666
GUUCCGUUGGCGUAAUGGUAACGCGUCUCCAUGCUUAGGAGAAGACUGCGGGUUCGAGUCCCGUAUGGAACG [C31A C33G A36U C66U]	≤ 0.5
GUUCCGUUGGCGUAAUGGUAACGCGUCUCCAUCCUAAGGAGGGGACUGCGGGUUCGAGUCCCGUACGCAACG [C31A A42G A43G G68C]	0.52
GUUCCGUUGGCGUAAUGGUAACGCGUCUCCAUCCUAAGGAGAAAACUGCGGGUUCGAGUCCCGUACGGAACG [C31A G44A]	0.792
GUUCCGUUGGCGUAAUGGUAACGCGUCUCCAUCCUAAGGAGAAGACUGCGGGUUCGAGUCCCGUACGGAGCG [C31A A70G]	0.811
GUUCCGUUGGCGUAAUGGUAACGCGUCUCCAUCCUAAGGAGAAGACUGCGGGUUCGAGUCCCGUACGGACCG [C31A A70C]	0.783
GUUCCGUUGGCGUAAUGGUAACGCGUCUCCAUCCUAAGGAGAAGACUGCGGGUUCGAGUCCCGUACGGAUCG [C31A A70U]	0.927
GUUCCGUUGGCGUAAUGGUAACGCGUCUCCAUCCUAACGAGAAGACUGCGGGUUCGAGUCCCGUACGGAACG [C31A G38C]	0.749
GUUCCGUUGGCGUAAUGGUAACGCGUCUCCAUCCUAAGGAGAAGACUGCGGGUUCGAGUCCGGUACGCAACG [C31A C62G G68C]	≤ 0.5
GUUCCGUUGGCGUAAUGGUAACGCGUCUCCAUCCUAAGGCGAAGAUUGCGGGUUUGAGUCCCAUACGGAACG [C31A A40C C46U C55U G63A]	≤ 0.5
GUUCCGUUGGCGUAAUGGUAACGCGUCUCCAUCCUAAGGAGAAGACUGCGGGUUCGAGUCGCGUACGCAACG [C31A C61G G68C]	≤ 0.5
GUUCCGUUGGCGUAAUGGUAACGCGUCUCCAUCCUAAGGAGAAGACUCCGGGUUCGAGUCCCGUACGGAACG [C31A G48C]	0.661
GUUCCGUUGGCGUAAUGGUAACGCGUCUCCAUCCUAAGGAGAAGACUACGGGUUCGAGUCCCGUACGGAACG [C31A G48A]	0.764
GUUCCGUUGGCGUAAUGGUAACGCGUCUCCAUCCUAAGGAGAUGACUGCGGGUUCGAGUCCCGUACGGAACG [C31A A43U]	0.94
GUUCCGUUGGCGUAAUGGUAACGCGUCUCCAUCCUAAGGAGAGGACUGCGGGUUCGAGUCCCGUACGGAACG [C31A A43G]	0.897
GUUCCGUUGGCGUAAUGGUAACGCGUCUCCAUCCUAAGGAGCAGAGUGCGGGUUCGAGUCCCGUACAGAACG [C31A A42C C46G G67A]	0.625
GUUCCGUUGGCGUAAUGGUAACGCGUCUCCAUCCUAAGGAGAGGACUGCAGGUUCGUGUCCCGUACGGAACG [C31A A43G G50A A57U]	0.768
GUUCCGUUGGCGUAAUGGUAACGCGUCUCCAUACUAAGGAGAAGACUGCGGGUUGGUGUCCCGUAUAGAACG [C31A C33A C55G A57U C66U G67A]	≤ 0.5

Variant	yeast fitness
GUUCCGUUGGCGUAAUGGUAACGCGUCUCCAUCCUAAGAAGACGACUGCGGGAUCGAGUCCCGUAAGGAACG [C31A G39A A43C U53A C66A]	≤ 0.5
GUUCCGUUGGCGUAAUGGUAACGCGUCUCCAUCCUAAGGAGAAGACUGCGGGUUCGAGUCCGGUACGGAACG [C31A C62G]	0.651
GUUCCGUUGGCGUAAUGGUAACGCGUCUCCAUCCUAAGGAGAAGACUGCGGGUUCGAGUCCUGUACGGAACG [C31A C62U]	0.944
GUUCCGUUGGCGUAAUGGUAACGCGUCUCCAUGCUAAGGAGCAGACUACGGGUACGAGUCCCGUACGGCACG [C31A C33G A42C G48A U54A A69C]	≤ 0.5
GUUCCGUUGGCGUAAUGGUAACGCGUCUCCAUGCUUAGGAGAAGACUGCGGGUCCGAGUCCCGUACGGAACG [C31A C33G A36U U54C]	≤ 0.5
GUUCCGUUGGCGUAAUGGUAACGCGUCUCCAUCGUAAGGAGACGACCGCGGGUUCGAGUCUCGUACGGAACG [C31A C34G A43C U47C C61U]	≤ 0.5
GUUCCGUUGGCGUAAUGGUAACGCGUCUCCAUUCUAAGGACAAGACUGCGGGUUCGAGUCCCGUACCGAACG [C31A C33U G41C G67C]	≤ 0.5
GUUCCGUUGGCGUAAUGGUAACGCGUCUCCAUCCUAAGGAGAAGACUACGGGUUCGAGUCCCGUACGGCACG [C31A G48A A69C]	0.678
GUUCCGUUGGCGUAAUGGUAACGCGUCUCCAUCGUAAGGAGGAGUCUGCGGGUUCGAGUCCCGUACGGAACG [C31A C34G A42G A45U]	≤ 0.5
GUUCCGUUGGCGUAAUGGUAACGCGUCUCCAUCCUAAGAAGAAGACUGCGGGUUCGAGUCCCGUACGGAACG [C31A G39A]	0.777
GUUCCGUUGGCGUAAUGGUAACGCGUCUCCAUCAUACGGAGAAGACUGCGGGUUCGAGUCCCGUACGGAACG [C31A C34A A37C]	0.6
GUUCCGUUGGCGUAAUGGUAACGCGUCUCCAUCCUAAGGAGAAAACUGCGGGUUCGCGUCCCGUACGCAACG [C31A G44A A57C G68C]	0.753
GUUCCGUUGGCGUAAUGGUAACGCGUCUCCAUCCUAUGGAGAAGACUGCGGGUUCGAGUCCCAUACCGAACG [C31A A37U G63A G67C]	≤ 0.5
GUUCCGUUGGCGUAAUGGUAACGCGUCUCCAUCCUAAGGAGAAGACUGCGGGUUCGAGUCGCAUACGGAACG [C31A C61G G63A]	≤ 0.5
GUUCCGUUGGCGUAAUGGUAACGCGUCUCCAUCCUAAGGAGAAGACUGCGGGUUCGAGUCCCGUAUGGAACG [C31A C66U]	0.788
GUUCCGUUGGCGUAAUGGUAACGCGUCUCCAUCCUAAGGAGAAGACUGCGGGUUCGAGUCCCGUACGGUACG [C31A A69U]	0.856
GUUCCGUUGGCGUAAUGGUAACGCGUCUCCAUCCUAAGGAGAAGACUGCGGGUUCGAGUCCCGUACGGCACG [C31A A69C]	0.949
GUUCCGUUGGCGUAAUGGUAACGCGUCUCCAUCCUAAGGAGCAGACUGCGGGUUCGAGUCCCGUACGGAACG [C31A A42C]	0.963
GUUCCGUUGGCGUAAUGGUAACGCGUCUCCAUCCUAAGGAGAAAACUGCGGGUUCGCGUCCAGUACGCAACG [C31A G44A A57C C62A G68C]	0.559
